Test results taken from article PMC5161706 (Clinical cancer research : an official journal of the …, 2016).

Legend:
MG63.3 cells [1] = assay: Ex vivo lung culture metastatic outgrowth, MG63.3; format: cell-based, human
In short: (§1)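 Tumor cells were tail-vein injected, and lung sections were then cultured ex vivo. K7M2 cells were grown in female BALB/c mice and MG63.3 in female SCID-beige mice, 8-10 weeks old. Culture media held a final 0.1uM or 1uM rapamycin, or volume-matched DMSO, refreshed every 2 days. Eight sections were imaged per condition. Burden was total GFP+ area per section normalised to day 0.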

K7M2 cells [2] = assay: Ex vivo lung culture metastatic outgrowth, K7M2; format: cell-based, murine
In short: as §1

MG63.3 cells [3] = assay: Spontaneous; format: in vivo, human; details: orthotopically injected MG63.3 cells, 5mg/kg daily IP (Fig 6D)
In short: (§2)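 Cells were injected para-osseously into the proximal tibia: K7M2 into female BALB/c mice, human lines into female SCID-beige mice, 8-10 weeks old; MNNG at 1x10^6 cells. Mice received 5mg/kg IP rapamycin or vehicle daily, 5 days/week. Tumours were measured every 3-4 days and limbs amputated at 1.5-1.7 cm3. Survival ran from amputation, with metastasis confirmed at necropsy; Kaplan-Meier analysis, Gehan-Breslow-Wilcoxon test.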

K7M2 cells [4] = assay: Spontaneous; format: in vivo, murine; details: orthotopically injected K7M2 cells, 5mg/kg daily IP (Fig 6C)
In short: as §2

[5] = test system: phosphorylation of p70S6K (Thr389); assay: Immunoblot for phospho- and total p70S6K in K7M2 cells; format: cell-based, murine; details: concentrations as low as 0.1μM, 4 hours, immunoblot (Fig 3A)
[6] = test system: phosphorylation of p70S6K (Thr389); assay: Immunoblot for phospho- and total p70S6K in MG63.3 cells; format: cell-based, human; details: concentrations as low as 0.1μM, 4 hours, immunoblot (Fig 3A)
MNNG cells = assay: Spontaneous; format: in vivo, human; details: orthotopically injected MNNG cells, 5mg/kg daily IP (Fig 6E)
In short: as §2

MG63.3 cells [7] = assay: In vitro ds-SL-mCherry reporter expression; format: cell-based, human; details: 1μM rapamycin, 5 days in culture (Fig 4B)
[8] = Single rapamycin dose pharmacokinetic study, whole blood levels; format: in vivo, mice
In short: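 Naive female athymic nude mice, 8-10 weeks old, received a single 5mg/kg IP dose (n=3 per condition). Whole blood was sampled at 0, 1, 2, 6, 24 and 48 h and quantified by validated LC/MS/MS. Parameters were derived noncompartmentally: Cmax and trough read directly from the data, AUC by the log-linear trapezoidal method.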

K7M2 cells [9] = assay: In vitro ds-SL-mCherry reporter expression; format: cell-based, murine; details: 1μM rapamycin, 5 days in culture (Fig 4A)

**Q.** With `CO[C@H]1C[C@@H]2CC[C@@H](C)[C@@](O)(O2)C(=O)C(=O)N2CCCC[C@H]2C(=O)O[C@H]([C@H](C)C[C@@H]2CC[C@@H](O)[C@H](OC)C2)CC(=O)[C@H](C)/C=C(\C)[C@@H](O)[C@@H](OC)C(=O)[C@H](C)C[C@H](C)/C=C/C=C/C=C/1C` [rapamycin] as the molecule, how does the “metastatic outgrowth in ex vivo lung culture” value (“metastatic outgrowth” for short) (MG63.3 cells [1]; MG63.3, 0.1μM rapamycin (Fig 5D, 5E)) read?
**A.** Its value is “robustly inhibited metastatic outgrowth”.

**Q.** And the “metastatic outgrowth” value (MG63.3 cells [1]; MG63.3, 1μM rapamycin (Fig 5D, 5E))?
**A.** The value was “robustly inhibited metastatic outgrowth”.

**Q.** What about the “metastatic outgrowth” value (K7M2 cells [2]; K7M2, 0.1μM rapamycin (Fig 5B, 5C)) of the same molecule?
**A.** Its value is “robustly inhibited metastatic outgrowth”.

**Q.** What about the “metastatic outgrowth” value (K7M2 cells [2]; K7M2, 1μM rapamycin (Fig 5B, 5C)) of the same molecule?
**A.** The value was “robustly inhibited metastatic outgrowth”.

**Q.** And the “survival of mice from time of limb amputation” value (“survival of mice” below) (MG63.3 cells [3])?
**A.** The value was “significantly prolonged survival”.

**Q.** And the “survival of mice” value (K7M2 cells [4])?
**A.** The value was “significantly prolonged survival”.

**Q.** And the “inhibition of phosphorylation of p70S6K” value [5]?
**A.** The value was “effectively inhibited phosphorylation of p70S6K”.

**Q.** What about the “inhibition of phosphorylation of p70S6K” value [6] of the same molecule?
**A.** The value was “effectively inhibited phosphorylation of p70S6K”.

**Q.** And the “survival of mice” value (MNNG cells)?
**A.** Its value is “significantly prolonged survival”.

**Q.** What about the “effect on ds-SL-mCherry reporter expression in vitro” value (MG63.3 cells [7]) of the same molecule?
**A.** Its value is “no effect on reporter expression”.

**Q.** And the AUC/dose equivalent value ([8]; mice, 5mg/kg IP, noncompartmental methods, predicted sufficient to inhibit p70S6K phosphorylation and exert anti-metastatic activities)?
**A.** Its AUC/dose equivalent value is 3,555 [ng*hr/ml]/[mg/kg].

**Q.** And the “whole blood concentration maintained” value ([8]; naïve mice, single IP dose of 5mg/kg, for 24hrs (Fig 3C))?
**A.** Its value is “above 0.1 μM”.

**Q.** And the “effect on ds-SL-mCherry reporter expression in vitro” value (K7M2 cells [9])?
**A.** The value was “no effect on reporter expression”.
